The test system of one test is SF-268. The test can be described thus: Compound was evaluated for its in vitro activity in human solid tumor cell line SF-268 measured in a [3H]thymidine incorporation assay. In kind it is functional, cell-based. The following applies: SF-268, 72 h. In a few lines:
(§1)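 Cell lines adapted to RPMI medium, exposed to compound for 72 h at 37 °C under 5% CO2. Methyl-[3H]-thymidine (0.5 μCi) added for the final 16 h, then incorporation measured. Antiproliferative IC50 (μM) reported.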
(In general: Dividing cells build labelled thymidine or BrdU into new DNA.)

In the next test the test system is NCI-H460. The test can be described thus: Compound was evaluated for its in vitro activity in human solid tumor cell line H-460 measured in a [3H]thymidine incorporation assay. In kind it is functional, cell-based. The following applies: NCI-H460, 72 h. In a few lines: as §1
For a further test, the system named is MCF7. The test can be described thus: Compound was evaluated for its in vitro activity in human solid tumor cell line MCF-7 measured in a [3H]thymidine incorporation assay. The following applies: MCF7, 72 h. In kind it is functional, cell-based. The procedure, abridged:
as §1

In another test the test system is MRC5. Description: Cytotoxicity of compound was evaluated against MRC-5 cell line. The format is functional. Particulars: Homo sapiens.

As a reminder, the IC50 is the concentration that inhibits the measured activity by half. A low value points to greater potency in that assay. As a reminder, the CC50 is the concentration at which the toxic effect on the cells reaches its halfway point. The low end stands for harm at low concentration, the high end for better tolerance by the cells.

SMILES strings stand for the structures.

As to `Nc1nc(O)c2ncn(C[C@H]3O[C@@H](P(=O)(O)O)C[C@H]3F)c2n1`, the results for the IC50 in the test on SF-268, in the test with NCI-H460 and with MCF7 were 44 µM, 7.1 µM and more than 12 µM, respectively.

As to `Nc1nc(N)c2ncn(C[C@@H]3CC[C@@H](P(=O)(O)O)O3)c2n1`, the IC50 in the test on SF-268 was more than 100 µM; in the test with NCI-H460, 57 µM; in the test on MCF7, 52 µM.

With `Nc1nc(O)c2ncn(C[C@H]3O[C@@H](P(=O)(O)O)[C@H](O)[C@@H]3O)c2n1`, the IC50 with SF-268, in the test with NCI-H460 and with MCF7 was more than 100 µM in each case.

Turning to `Nc1nc(O)c2ncn(C[C@@H]3CC[C@H](P(=O)(O)O)O3)c2n1`, the concentration for half-maximal inhibition (IC50) in the test with SF-268 is more than 100 µM; in the test on NCI-H460 it was 40 µM; in the test on MCF7, 67 µM. The molecule further yielded a CC50 in the test with MRC5 of more than 10 µg/mL.

On to `Nc1nc(NC2CC2)c2ncn(C[C@@H]3CC[C@@H](P(=O)(O)O)O3)c2n1`, for which the IC50 in the test with SF-268, in the test on NCI-H460 and in the test with MCF7 was more than 100 µM each time.

As to `Nc1nc(O)c2ncn(C[C@H]3O[C@H](P(=O)(O)O)C[C@@H]3O)c2n1`, the values for the IC50 in the test with SF-268, in the test with NCI-H460 and with MCF7 were 13 µM, 30 µM and 53 µM, respectively.

On to `Nc1nc(O)c2ncn(C[C@H]3O[C@@H](P(=O)(O)O)C[C@@H]3F)c2n1`, for which the values for the IC50 with SF-268, in the test with NCI-H460 and in the test on MCF7 were more than 100 µM, 44 µM and more than 100 µM, respectively.

Consider `Nc1nc(O)c2ncn(C[C@H]3O[C@@H](P(=O)(O)O)C[C@@H]3O)c2n1`, for which the IC50 stood at 0.14 µM in the test with SF-268, 0.53 µM in the test with NCI-H460 and 0.67 µM in the test on MCF7.

With `CO[C@H]1C[C@H](P(=O)(O)O)O[C@@H]1Cn1cnc2c(O)nc(N)nc21`, the IC50 in the test with SF-268 was found to be 2.4 µM; in the test on NCI-H460 it was 7.6 µM; in the test on MCF7, 5.6 µM.

In the case of `N.Nc1nc(O)c2ncn(C[C@@H]3CC[C@@H](P(=O)(O)O)O3)c2n1`, the IC50 is more than 100 µM in the test on SF-268, 64 µM in the test on NCI-H460 and more than 100 µM in the test with MCF7. The same molecule returned a CC50 in the test on MRC5 of 28 µg/mL.

Regarding `Nc1nc(N)c2ncn(C[C@H]3O[C@@H](P(=O)(O)O)C[C@@H]3O)c2n1`, the figures for the IC50 in the test on SF-268, in the test on NCI-H460 and in the test with MCF7 were 1.2 µM, 0.71 µM and 1.4 µM, respectively.

As for `Nc1nc(NC2CC2)c2ncn(C[C@H]3O[C@@H](P(=O)(O)O)C[C@@H]3O)c2n1`, the IC50 with SF-268 turned out to be 28 µM; in the test on NCI-H460, 20 µM; with MCF7, 48 µM.

These data come from ChEMBL document CHEMBL1134930, “Novel nucleotide phosphonate analogues with potent antitumor activity” (Bioorg Med Chem Lett, 2002).
